Results taken from ChEMBL document CHEMBL1926642, “Relevance of the C-5 position to schweinfurthin induced cytotoxicity” (2011).

Columns and labels:
Type in all cases: functional
CCRF-CEM = assay: Growth inhibition of human CCRF-CEM cells after 48 hrs by sulforhodamine B assay
HL-60(TB) = assay: Growth inhibition of human HL-60(TB) cells after 48 hrs by sulforhodamine B assay; conditions: HL-60, 48 h
Method in brief: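 Run in the NCI 60 cell-line screen as the full 5-dose assay that follows initial single-dose testing; GI50 is read from the dose series.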

RPMI-8226 = assay: Growth inhibition of human RPMI8226 cells after 48 hrs by sulforhodamine B assay; conditions: RPMI-8226, 48 h
EKVX = assay: Growth inhibition of human EKVX cells after 48 hrs by sulforhodamine B assay
NCI-H23 = assay: Growth inhibition of human NCI-H23 cells after 48 hrs by sulforhodamine B assay; conditions: NCI-H23, 48 h
A549 = assay: Growth inhibition of human A549 cells after 48 hrs by sulforhodamine B assay; conditions: A549, 48 h
NCI-H522 = assay: Growth inhibition of human NCI-H522 cells after 48 hrs by sulforhodamine B assay; conditions: NCI-H522, 48 h
HCC 2998 = assay: Growth inhibition of human HCC2998 cells after 48 hrs by sulforhodamine B assay; conditions: HCC 2998, 48 h
HCT-116 = assay: Growth inhibition of human HCT116 cells after 48 hrs by sulforhodamine B assay; conditions: HCT-116, 48 h
SW-620 = assay: Growth inhibition of human SW620 cells after 48 hrs by sulforhodamine B assay; conditions: SW-620, 48 h
SF-268 = assay: Growth inhibition of human SF268 cells after 48 hrs by sulforhodamine B assay; conditions: SF-268, 48 h
SF-539 = assay: Growth inhibition of human SF539 cells after 48 hrs by sulforhodamine B assay; conditions: SF-539, 48 h
SNB-19 = assay: Growth inhibition of human SNB19 cells after 48 hrs by sulforhodamine B assay; conditions: SNB-19, 48 h
U-251 = assay: Growth inhibition of human U251 cells after 48 hrs by sulforhodamine B assay; conditions: U-251, 48 h
LOX IMVI = assay: Growth inhibition of human LOXIMVI cells after 48 hrs by sulforhodamine B assay
MDA-MB-435 = assay: Growth inhibition of human MDA-MB-435 cells after 48 hrs by sulforhodamine B assay; conditions: MDA-MB-435, 48 h
SK-MEL-2 = assay: Growth inhibition of human SK-MEL-2 cells after 48 hrs by sulforhodamine B assay; conditions: SK-MEL-2, 48 h
SK-MEL-28 = assay: Growth inhibition of human SK-MEL-28 cells after 48 hrs by sulforhodamine B assay; conditions: SK-MEL-28, 48 h
SK-MEL-5 = assay: Growth inhibition of human SK-MEL-5 cells after 48 hrs by sulforhodamine B assay; conditions: SK-MEL-5, 48 h
IGROV-1 = assay: Growth inhibition of human IGROV1 cells after 48 hrs by sulforhodamine B assay; conditions: IGROV-1, 48 h
OVCAR-3 = assay: Growth inhibition of human OVCAR3 cells after 48 hrs by sulforhodamine B assay; conditions: OVCAR-3, 48 h
OVCAR-4 = assay: Growth inhibition of human OVCAR4 cells after 48 hrs by sulforhodamine B assay; conditions: OVCAR-4, 48 h
OVCAR-5 = assay: Growth inhibition of human OVCAR5 cells after 48 hrs by sulforhodamine B assay; conditions: OVCAR-5, 48 h
OVCAR-8 = assay: Growth inhibition of human OVCAR8 cells after 48 hrs by sulforhodamine B assay; conditions: OVCAR-8, 48 h
SK-OV-3 = assay: Growth inhibition of human SKOV3 cells after 48 hrs by sulforhodamine B assay; conditions: SK-OV-3, 48 h
A498 = assay: Growth inhibition of human A498 cells after 48 hrs by sulforhodamine B assay; conditions: A498, 48 h
CAKI-1 = assay: Growth inhibition of human Caki1 cells after 48 hrs by sulforhodamine B assay; conditions: CAKI-1, 48 h
RXF 393 = assay: Growth inhibition of human RXF393 cells after 48 hrs by sulforhodamine B assay; conditions: RXF 393, 48 h
MDA-MB-231 = assay: Growth inhibition of human MDA-MB-231/ATCC cells after 48 hrs by sulforhodamine B assay; conditions: MDA-MB-231, 48 h
[1] = Growth inhibition of human Hs 578T cells after 48 hrs by sulforhodamine B assay
BT-549 = assay: Growth inhibition of human BT549 cells after 48 hrs by sulforhodamine B assay; conditions: BT-549, 48 h
[2] = read-out: pLC50 (the source's name) (converted)

SMILES: COCOc1cc(/C=C/c2cc(C=O)c3c(c2)C[C@@H]2C(C)(C)[C@H](O)CC[C@@]2(C)O3)cc(OC)c1C/C=C(\C)CCC=C(C)C
- GI50 (CCRF-CEM): 4.37 µM
- LC50 (CCRF-CEM): > 100 µM
- TGI (CCRF-CEM; read-out: pTGI (converted)): > 100 µM
- GI50 (HL-60(TB)): 3.55 µM
- CC50 (HL-60(TB); [2]): > 100 µM
- TGI (HL-60(TB); read-out: pTGI (converted)): 60.3 µM
- GI50 (RPMI-8226): 1.17 µM
- LC50 (RPMI-8226): > 100 µM
- TGI (RPMI-8226; read-out: pTGI (converted)): > 100 µM
- GI50 (EKVX): 5.5 µM
- LC50 (50% lethal concentration) (EKVX): > 100 µM
- TGI (EKVX; read-out: pTGI (converted)): > 100 µM
- GI50 (NCI-H23): 11 µM
- LC50 (NCI-H23): > 100 µM
- TGI (NCI-H23; read-out: pTGI (converted)): > 100 µM
- LC50 (A549): > 100 µM
- GI50 (A549; read-out: GI50): 7.8 µM
- GI50 (A549; read-out: pGI50 (converted)): 7.76 µM
- TGI (A549; read-out: pTGI (converted)): > 100 µM
- GI50 (NCI-H522): 18.2 µM
- LC50 (NCI-H522): > 100 µM
- TGI (NCI-H522; read-out: pTGI (converted)): > 100 µM
- GI50 (HCC 2998): 12.3 µM
- LC50 (HCC 2998): > 100 µM
- TGI (HCC 2998; read-out: pTGI (converted)): > 100 µM
- GI50 (HCT-116): 6.61 µM
- LC50 (HCT-116): > 100 µM
- TGI (HCT-116; read-out: pTGI (converted)): 35.5 µM
- GI50 (SW-620): 10.2 µM
- LC50 (SW-620): > 100 µM
- TGI (SW-620; read-out: pTGI (converted)): 44.7 µM
- GI50 (SF-268): 11 µM
- LC50 (SF-268): > 100 µM
- TGI (SF-268; read-out: pTGI (converted)): 85.1 µM
- GI50 (SF-539): 0.891 µM
- LC50 (SF-539): > 100 µM
- TGI (SF-539; read-out: pTGI (converted)): 12.9 µM
- GI50 (SNB-19): 16.6 µM
- LC50 (SNB-19): > 100 µM
- TGI (SNB-19; read-out: pTGI (converted)): > 100 µM
- GI50 (U-251): 1.74 µM
- LC50 (U-251): > 100 µM
- TGI (U-251; read-out: pTGI (converted)): 60.3 µM
- GI50 (LOX IMVI): 3.98 µM
- LC50 (LOX IMVI): 44.7 µM
- TGI (LOX IMVI; read-out: pTGI (converted)): 15.8 µM
- GI50 (MDA-MB-435): 6.76 µM
- LC50 (MDA-MB-435): > 100 µM
- TGI (MDA-MB-435; read-out: pTGI (converted)): 69.2 µM
- GI50 (SK-MEL-2): 12.9 µM
- LC50 (SK-MEL-2): > 100 µM
- TGI (SK-MEL-2; read-out: pTGI (converted)): > 100 µM
- GI50 (SK-MEL-28): 2.95 µM
- CC50 (SK-MEL-28; [2]): > 100 µM
- TGI (SK-MEL-28; read-out: pTGI (converted)): > 100 µM
- GI50 (SK-MEL-5): 7.24 µM
- LC50 (SK-MEL-5): 58.9 µM
- TGI (SK-MEL-5; read-out: pTGI (converted)): 22.9 µM
- GI50 (IGROV-1): 9.77 µM
- LC50 (IGROV-1): > 100 µM
- TGI (IGROV-1; read-out: pTGI (converted)): > 100 µM
- GI50 (OVCAR-3): 27.5 µM
- LC50 (OVCAR-3): > 100 µM
- TGI (OVCAR-3; read-out: pTGI (converted)): > 100 µM
- GI50 (OVCAR-4): 6.92 µM
- LC50 (OVCAR-4): > 100 µM
- TGI (OVCAR-4; read-out: pTGI (converted)): > 100 µM
- GI50 (OVCAR-5): 11.7 µM
- LC50 (OVCAR-5): > 100 µM
- TGI (OVCAR-5; read-out: pTGI (converted)): > 100 µM
- GI50 (OVCAR-8): 17 µM
- LC50 (OVCAR-8): > 100 µM
- TGI (OVCAR-8; read-out: pTGI (converted)): 61.7 µM
- GI50 (SK-OV-3): 41.7 µM
- LC50 (SK-OV-3): > 100 µM
- TGI (SK-OV-3; read-out: pTGI (converted)): > 100 µM
- GI50 (A498): 7.59 µM
- LC50 (A498): > 100 µM
- TGI (A498; read-out: pTGI (converted)): > 100 µM
- GI50 (CAKI-1): 3.98 µM
- LC50 (CAKI-1): > 100 µM
- TGI (CAKI-1; read-out: pTGI (converted)): > 100 µM
- GI50 (RXF 393): 0.309 µM
- LC50 (50% lethal concentration) (RXF 393): 12.3 µM
- TGI (RXF 393; read-out: pTGI (converted)): 1.32 µM
- GI50 (MDA-MB-231): 3.39 µM
- CC50 (MDA-MB-231; [2]): > 100 µM
- TGI (MDA-MB-231; read-out: pTGI (converted)): 15.8 µM
- GI50 [1]: 1.74 µM
- CC50 [1, 2]: > 100 µM
- TGI ([1]; read-out: pTGI (converted)): > 100 µM
- GI50 (BT-549): 3.89 µM
- LC50 (BT-549): > 100 µM
- TGI (BT-549; read-out: pTGI (converted)): 63.1 µM
